This note sets out measurements from PubChem BioAssay.

Structures are written as SMILES. Values without a mark were called inactive.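 Rule for the calls, unless noted: active = viability at or below 30% in both replicate assays; inconclusive = viability at or below 30% in just one of the two assays; inactive = the rest.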

One test is described as follows: reduced viability of SK-BR-3 breast cancer cells – cell-based, 24 h, human, pilot screen (AID 572;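 active = viability at or below 10% of carrier control in both of two separate runs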;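 note: compound exposure lasted between 18 and 24 h rather than exactly 24 h; 100% = carrier-treated control wells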). The note with it: SK-BR-3 viability, CellTiter-Glo luminescence, at 10 µM, hits give low values. (In ATP-based viability assays light output follows the ATP content of the culture.)
One may read the viability as a read-out of living cells in per cent, often relative to untreated cells. `CCSc1nc2ccccc2n1CCC(=O)O`: the viability was 99%.

Regarding `C=CCN(CC=C)C(=O)CN1C(=O)c2ccccc2C1=O`, the viability is 125%.

Take `CCOC(=O)N1CCN(CC(=O)Nc2c(C(=O)OC)[nH]c3cccc(Cl)c23)CC1`: the viability is 102%.

For `CC(=O)Nc1ccc(NC(=O)C(C)Oc2ccccc2F)cc1` (stereo not drawn), the viability was 102%.

On to `CCCCC(=O)Nc1c(O)c2ccccc2[nH]c1=O`, for which the viability is 95.5%.

In the case of `O=C(Cc1ccc(Br)cc1)N1CCCCCC1`, the viability is 108%.

Consider `CC1=C(C(=O)NCc2ccccn2)C2(CCC(C)CC2)OC1=O` (stereo not drawn), for which the viability is 94.5%.

As to `Cc1nc(C)c(C(=O)Nc2ccc(Oc3ccccc3)cc2)o1`, the viability was 94.5%.

Regarding `Cc1ccc2c(c1)sc1ncc(NC(=O)c3ccccc3)c(=O)n12`, the viability is 88.5%.

In the case of `Cc1ccc2cc(CN(CC(C)C)C(=O)C3CCCO3)c(=O)[nH]c2c1` (stereo not drawn), the viability is 95%.

With `O=C(NCC1CCCO1)c1cccc(N2C(=O)C3C4C=CC(C4)C3C2=O)c1` (stereo not drawn), the viability was 110%.

Consider `CCOC(=O)c1sc2nc3c(cc2c1N)COC(C)(C)C3`, for which the viability is 97%.

Regarding `CCCCn1c(SCC(=O)NCc2ccccc2)nc2ccc(N3CCOCC3)cc2c1=O`, the viability was 80%.

Take `Cc1ccccc1-c1nc(CS(=O)(=O)CC(=O)N(C)C2CCCCC2)c(C)o1`: the viability is 108%.

`COC1CCCCC1NS(=O)(=O)c1ccccc1` (stereo not drawn): the viability is 106%.

As to `O=C(CSc1nc2ccccc2nc1SCC(=O)N1CCOCC1)N1CCOCC1`, the viability was 100%.

Take `Cc1ccccc1-c1nc(CS(=O)(=O)CC(=O)NCc2ccccc2)c(C)o1`: the viability was 93.5%.

In the case of `Cc1ccc(S(=O)(=O)N2CCN(C(=O)CN3CCOCC3)C2C(C)C)cc1` (stereo not drawn), the viability is 99.5%.

As to `CC(CN1CCCCC1)OC(=O)c1ccc2c(c1)OCO2` (stereo not drawn), the viability is 104%.

Take `CCOC(=O)N1CCN(C(=O)CN(C)S(=O)(=O)c2ccc(OC)c(OC)c2)CC1`: the viability was 100%.

Consider `CC1(C)CC(=O)CC(C)(C)N1OC(=O)c1ccccn1`, for which the viability is 106%.

Take `Cc1cccc(NC(=O)CC2NC3CCCCC3NC2=O)c1` (stereo not drawn): the viability is 99.5%.

Regarding `O=C(CS(=O)(=O)c1cn(Cc2ccc(Cl)cc2)c2ccccc12)N1CCOCC1`, the viability is 84%.

For the compound `Cc1cccc(-n2ncc3c(N)ncnc32)c1`, the viability was 94.5%.

In the case of `O=C(CN1CCN(c2nc(-c3ccccc3)cs2)CC1)Nc1ccc2c(c1)OCO2`, the viability was 90.5%.

As for `CCC12CN3CC(CC)(CN(C1)C3c1ccc(OC(C)C)cc1)C2=O` (stereo not drawn), the viability is 94%.

For `Cc1c(/C(O)=C2/C(=O)C(=O)N(CCN3CCOCC3)C2c2cccs2)cnn1-c1ccccc1` (stereo not drawn), the viability was 88%.

For `c1cc2c(cc1C1=Nn3c(nnc3C3CCCCC3)SC1)OCO2`, the viability was 133%.

As for `COc1ccc(CNC(=O)C(c2ccco2)N(Cc2cccs2)C(=O)Cc2cccs2)cc1` (stereo not drawn), the viability was 96.5%.

Take `Cc1cccc(NC(=O)c2cc3ccccc3o2)c1`: the viability was 142%.

As to `COc1ccc(S(=O)(=O)NCCOc2ccccc2)cc1OC`, the viability was 94%.

With `Cc1nc(SC2C=CS(=O)(=O)C2)n[nH]1` (stereo not drawn), the viability is 104%.

Regarding `O=C1c2ccccc2C(Nc2ccc3nc(-c4cccnc4)[nH]c3c2)N1Cc1ccco1` (stereo not drawn), the viability is 88.5%.

As for `Cc1ccc(NC(=O)CSc2nnc(CCCCCNC(=O)OC(C)(C)C)o2)c(C)c1`, the viability was 112%.

`O=S(=O)(NCC1CCCO1)c1ccc(S(=O)(=O)N2CCc3ccccc3C2)cc1` (stereo not drawn): the viability was 90%.

In the case of `COC(=O)c1ccc(C(=O)OC)c(NC(=O)Nc2ccc3c(c2)OCO3)c1`, the viability was 86.5%.

For the compound `CCN(CC(=O)NCc1cccs1)C(=O)c1cc(S(=O)(=O)N2CCOCC2)ccc1C`, the viability is 89.5%.

On to `COc1ccc(-c2c3c(=O)n(C)c(=O)n(C)c3cn2-c2cccc(OC)c2)cc1`, for which the viability is 105%.

For `CCOC(=O)CCC(=O)Nc1ccc(S(=O)(=O)N2CCCC2)cc1`, the viability was 94.5%.

The next test is described as follows: HUVEC growth inhibition – cell-based, human, primary screen (AID 575).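 Note: 100% = median of untreated cell wells with 0.1% DMSO on each plate.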 The note with it: HUVEC proliferation, CellTiter-Glo luminescence, 72 h; at 10 µM; hits give low values. Summed up:
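Assay system: primary human umbilical vein endothelial cells / Buffer or medium: endothelial basal medium with 2% FBS plus growth supplements / Compound dosing: one dose, 10 µM final, 0.1% DMSO / Timing: 72 h treatment at 37 °C / Signal: CTG luminescence / Benchmarks: 32 DMSO-only cell-control wells (high), 32 MePR drug-control wells (low) per plate / Plate: collagen-coated 384-well format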
Turning to `CCSc1nc2ccccc2n1CCC(=O)O`, the viability was 101%.

For the compound `C=CCN(CC=C)C(=O)CN1C(=O)c2ccccc2C1=O`, the viability was 97.5%.

Turning to `CCOC(=O)N1CCN(CC(=O)Nc2c(C(=O)OC)[nH]c3cccc(Cl)c23)CC1`, the viability is 91.9%.

With `CC(=O)Nc1ccc(NC(=O)C(C)Oc2ccccc2F)cc1` (stereo not drawn), the viability was 113%.

`CCCCC(=O)Nc1c(O)c2ccccc2[nH]c1=O`: the viability is 108%.

On to `O=C(Cc1ccc(Br)cc1)N1CCCCCC1`, for which the viability is 115%.

Turning to `CC1=C(C(=O)NCc2ccccn2)C2(CCC(C)CC2)OC1=O` (stereo not drawn), the viability was 103%.

As for `Cc1nc(C)c(C(=O)Nc2ccc(Oc3ccccc3)cc2)o1`, the viability is 66.4%.

As to `Cc1ccc2c(c1)sc1ncc(NC(=O)c3ccccc3)c(=O)n12`, the viability was 114%.

Take `Cc1ccc2cc(CN(CC(C)C)C(=O)C3CCCO3)c(=O)[nH]c2c1` (stereo not drawn): the viability was 102%.

As for `O=C(NCC1CCCO1)c1cccc(N2C(=O)C3C4C=CC(C4)C3C2=O)c1` (stereo not drawn), the viability was 98.4%.

In the case of `CCOC(=O)c1sc2nc3c(cc2c1N)COC(C)(C)C3`, the viability is 111%.

For `CCCCn1c(SCC(=O)NCc2ccccc2)nc2ccc(N3CCOCC3)cc2c1=O`, the viability was 98.1%.

With `Cc1ccccc1-c1nc(CS(=O)(=O)CC(=O)N(C)C2CCCCC2)c(C)o1`, the viability was 90.9%.

As to `COC1CCCCC1NS(=O)(=O)c1ccccc1` (stereo not drawn), the viability is 97.8%.

Take `O=C(CSc1nc2ccccc2nc1SCC(=O)N1CCOCC1)N1CCOCC1`: the viability was 110%.

Take `Cc1ccccc1-c1nc(CS(=O)(=O)CC(=O)NCc2ccccc2)c(C)o1`: the viability is 87.8%.

Regarding `Cc1ccc(S(=O)(=O)N2CCN(C(=O)CN3CCOCC3)C2C(C)C)cc1` (stereo not drawn), the viability was 102%.

Regarding `CC(CN1CCCCC1)OC(=O)c1ccc2c(c1)OCO2` (stereo not drawn), the viability was 99.1%.

Consider `CCOC(=O)N1CCN(C(=O)CN(C)S(=O)(=O)c2ccc(OC)c(OC)c2)CC1`, for which the viability is 104%.

Regarding `CC1(C)CC(=O)CC(C)(C)N1OC(=O)c1ccccn1`, the viability was 94%.

As for `Cc1cccc(NC(=O)CC2NC3CCCCC3NC2=O)c1` (stereo not drawn), the viability was 96.7%.

With `O=C(CS(=O)(=O)c1cn(Cc2ccc(Cl)cc2)c2ccccc12)N1CCOCC1`, the viability was 105%.

With `Cc1cccc(-n2ncc3c(N)ncnc32)c1`, the viability is 51.3%.

As for `O=C(CN1CCN(c2nc(-c3ccccc3)cs2)CC1)Nc1ccc2c(c1)OCO2`, the viability was 89.9%.

Regarding `CCC12CN3CC(CC)(CN(C1)C3c1ccc(OC(C)C)cc1)C2=O` (stereo not drawn), the viability is 110%.

`Cc1c(/C(O)=C2/C(=O)C(=O)N(CCN3CCOCC3)C2c2cccs2)cnn1-c1ccccc1` (stereo not drawn): the viability is 116%.

Regarding `c1cc2c(cc1C1=Nn3c(nnc3C3CCCCC3)SC1)OCO2`, the viability was 64.8%.

With `COc1ccc(CNC(=O)C(c2ccco2)N(Cc2cccs2)C(=O)Cc2cccs2)cc1` (stereo not drawn), the viability was 67.5%.

Turning to `Cc1cccc(NC(=O)c2cc3ccccc3o2)c1`, the viability was 75.8%.

As for `COc1ccc(S(=O)(=O)NCCOc2ccccc2)cc1OC`, the viability is 97.7%.

Regarding `Cc1nc(SC2C=CS(=O)(=O)C2)n[nH]1` (stereo not drawn), the viability was 99.7%.

`O=C1c2ccccc2C(Nc2ccc3nc(-c4cccnc4)[nH]c3c2)N1Cc1ccco1` (stereo not drawn): the viability was 87.5%.

With `Cc1ccc(NC(=O)CSc2nnc(CCCCCNC(=O)OC(C)(C)C)o2)c(C)c1`, the viability was 88.6%.

Regarding `O=S(=O)(NCC1CCCO1)c1ccc(S(=O)(=O)N2CCc3ccccc3C2)cc1` (stereo not drawn), the viability was 94.9%.

Take `COC(=O)c1ccc(C(=O)OC)c(NC(=O)Nc2ccc3c(c2)OCO3)c1`: the viability is 89.1%.

Turning to `CCN(CC(=O)NCc1cccs1)C(=O)c1cc(S(=O)(=O)N2CCOCC2)ccc1C`, the viability was 98.8%.

Turning to `COc1ccc(-c2c3c(=O)n(C)c(=O)n(C)c3cn2-c2cccc(OC)c2)cc1`, the viability was 95.9%.

As to `CCOC(=O)CCC(=O)Nc1ccc(S(=O)(=O)N2CCCC2)cc1`, the viability is 105%.
